Experiments:
[1] = biological target: Muscarinic acetylcholine receptor M3 (Rattus norvegicus) (UniProt P08483); assay: In vitro antimuscarinic activity against the M3 muscarinic receptor subtype in rat bladder
Method in brief: (§1)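 Rat urinary detrusor strips (extratrigonal, 1 cm × 2 mm), fasted overnight, isotonic recording at 1 g resting tension; 30–45 min equilibration. Cumulative furtrethonium curves in 0.5 log-unit increments, repeated until two matched, then final curve after ≥30 min with test compound. E50 by four-parameter logistic fit; pKb = log(DR−1) − log[B], mean ± SE.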

[2] = biological target: Muscarinic acetylcholine receptor M3 (Rattus norvegicus) (UniProt P08483); assay: In vitro antimuscarinic activity against the M3 muscarinic receptor subtype in rat ileum; assay type: tissue-based
Method in brief: as §1, with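 “Rat longitudinal ileum segments (~2 cm),” for “Rat urinary detrusor strips (extratrigonal, 1 cm × 2 mm),”, “at 0.5” for “at 1”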

[3] = biological target: T1, Muscarinic acetylcholine receptor M2 (Homo sapiens) (UniProt P08172); assay: In vitro antimuscarinic activity against the M2 muscarinic receptor subtype in guinea pig atria; details: Cavia porcellus; target entry is the homologue from another species
T1 sequence (whole entry): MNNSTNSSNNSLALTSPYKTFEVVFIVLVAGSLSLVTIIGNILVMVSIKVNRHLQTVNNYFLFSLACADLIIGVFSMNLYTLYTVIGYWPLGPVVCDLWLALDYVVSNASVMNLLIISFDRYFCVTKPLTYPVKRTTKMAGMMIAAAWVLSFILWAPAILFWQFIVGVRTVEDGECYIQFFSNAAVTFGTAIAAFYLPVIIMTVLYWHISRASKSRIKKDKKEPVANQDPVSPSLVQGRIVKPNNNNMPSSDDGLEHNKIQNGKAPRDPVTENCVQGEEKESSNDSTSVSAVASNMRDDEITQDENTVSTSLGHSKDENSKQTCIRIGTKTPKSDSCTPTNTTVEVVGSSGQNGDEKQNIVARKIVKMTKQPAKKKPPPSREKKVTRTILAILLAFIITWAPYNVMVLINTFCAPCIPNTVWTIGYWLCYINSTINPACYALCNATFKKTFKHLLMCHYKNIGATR
Method in brief: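 Guinea pig atria (both), fasted overnight, resting tension 1 g, force recorded; 30–45 min equilibration. Cumulative carbachol curves in 0.25 log-unit increments, repeated until two matched, then final curve after ≥30 min with test compound. E50 from four-parameter logistic fit; pKb = log(DR−1) − log[B], mean ± SE.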

Chain of Muscarinic acetylcholine receptor M3 (Rattus norvegicus) (P08483 whole entry, looked up): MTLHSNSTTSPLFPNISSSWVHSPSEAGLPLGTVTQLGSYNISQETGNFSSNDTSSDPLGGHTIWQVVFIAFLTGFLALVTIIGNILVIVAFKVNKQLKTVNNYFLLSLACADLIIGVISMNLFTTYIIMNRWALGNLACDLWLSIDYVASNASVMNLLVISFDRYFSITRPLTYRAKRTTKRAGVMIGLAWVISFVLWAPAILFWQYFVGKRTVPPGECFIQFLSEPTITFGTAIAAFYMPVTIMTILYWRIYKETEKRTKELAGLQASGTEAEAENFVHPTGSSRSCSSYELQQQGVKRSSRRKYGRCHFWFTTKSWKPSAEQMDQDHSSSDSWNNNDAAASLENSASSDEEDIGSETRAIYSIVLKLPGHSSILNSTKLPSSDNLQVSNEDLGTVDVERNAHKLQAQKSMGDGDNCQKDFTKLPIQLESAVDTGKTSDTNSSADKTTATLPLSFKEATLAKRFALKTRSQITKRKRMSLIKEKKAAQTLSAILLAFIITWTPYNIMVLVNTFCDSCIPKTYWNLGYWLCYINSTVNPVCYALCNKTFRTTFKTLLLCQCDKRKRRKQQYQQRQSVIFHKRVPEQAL

Row | SMILES | pKb [1] | pKb [2] | pKb [3]
1 | CN(C)Cc1ccc(COC(=O)C2c3ccccc3Oc3ccccc32)o1 | 6.6 | 7.1 | 6.5
2 | CN(Cc1ccccc1)Cc1ccc(COC(=O)C(c2ccccc2)C2CCCCC2)o1 (stereo not given) | < 5 | < 5 | < 5
3 | CN(C)Cc1ccc(COC(=O)C(c2ccccc2)c2ccccc2)o1 | 6.5 | 6.5 | 5.9
4 | CC(C)N(C)Cc1ccc(COC(=O)C(c2ccccc2)C2CCCCC2)o1 (stereo not given) | 6.7 | 7 | 5
5 | O=C(OCc1ccc(CN2CCOCC2)o1)C(c1ccccc1)C1CCCCC1 (stereo not given) | 5.7 | 5.5 | < 5
6 | CN(C)Cc1ccc(COC(=O)C(c2ccccc2)C2CCCCC2)o1 (stereo not given) | 7.2 | 7.3 | 5.9
7 | CN(Cc1ccc(COC(=O)C(c2ccccc2)C2CCCCC2)o1)C1CCCCC1 (stereo not given) | < 5 | 6.5 | < 4.5
8 | CCCCCN(C)Cc1ccc(COC(=O)C(c2ccccc2)C2CCCCC2)o1 (stereo not given) | < 5 | 6.9 | < 5
9 | CCCN(C)Cc1ccc(COC(=O)C(c2ccccc2)C2CCCCC2)o1 (stereo not given) | 6 | 6.8 | < 5
10 | O=C(OCc1ccc(CN2CCCCC2)o1)C(c1ccccc1)c1ccccc1 | 6.2 | 6 | < 5
11 | CN(C)Cc1ccc(COC(=O)C2c3ccccc3-c3ccccc32)o1 | 5.6 | 5.8 | 4.8
12 | O=C(OCc1ccc(CN2CCCCC2)o1)C(c1ccccc1)C1CCCCC1 (stereo not given) | 5.3 | 6.3 | < 5
13 | O=C(OCc1ccc(CN2CCC(O)CC2)o1)C(c1ccccc1)C1CCCCC1 (stereo not given) | 6 | 6.5 | < 5
14 | CCN(CC)Cc1ccc(COC(=O)C(c2ccccc2)C2CCCCC2)o1 (stereo not given) | 6 | 6.7 | < 5
15 | CN(C)Cc1ccc(COC(=O)C(O)(C2CCCCC2)C2CCCCC2)o1 | 7.2 | 7.1 | < 5

From ChEMBL document CHEMBL1127431, “Cholinergic agents structurally related to furtrethonium. 2. Synthesis and antimuscarinic activity of a series of N-[5-[(1'-substituted-acetoxy) methyl]-2-furfuryl]dialkylamines” (J Med Chem, 1994)
